Reference: ChEMBL document CHEMBL2034940, “Synthesis of N6-alkyl(aryl)-2-alkyl(aryl)thioadenosines as antiplatelet agents” (Eur J Med Chem, 2012)

What was measured:
Platelet [1] = test: Inhibition of ADP-induced platelet aggregation in human platelet rich plasma incubated 1 min prior ADP induction measured after 3 mins by Born's method using aggregometer; format: functional, cell-free; settings: for IC50: Homo sapiens, Platelet, Plasma
Outline: (§1)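 Citrated (3.8% sodium citrate, 1:9) venous blood from healthy donors free of aspirin/NSAIDs for at least 14 days. PRP prepared by centrifugation, with PPP as the baseline blank. Compound in DMSO (below 0.5% final) added to 500 µL PRP 1 min before 10 µM ADP (final), at 37 °C. Aggregation is the maximum tracing height over at least 3 min, expressed as % inhibition versus vehicle. IC50 comes from non-linear regression, mean ± S.E.M., n = 3.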

Platelet [2] = test: Inhibition of ADP-induced platelet aggregation in human platelet rich plasma at 300 uM incubated 1 min prior ADP induction measured after 3 mins by Born's method using aggregometer relative to control; format: functional
Outline: (§2)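 Human citrated PRP from drug-free healthy donors, with PPP as the blank, in an aggregometer at 37 °C. Compound added at 300 µM final in DMSO (below 0.5%) for 1 min, then 10 µM ADP final. Maximum aggregation tracing height read over at least 3 min and compared with the DMSO vehicle control.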

Platelet [3] = test: Inhibition of ADP-induced platelet aggregation in human platelet rich plasma assessed as platelet aggregation at 300 uM incubated 1 min prior ADP induction measured after 3 mins by Born's method using aggregometry relative to control; format: functional; design: scale not given: the % may be the effect or the level left; outline: as §2
Platelet [4] = test: Inhibition of arachidonic acid-induced platelet aggregation in human platelet rich plasma incubated 1 min prior arachidonic acid induction measured after 3 mins by Born's method using aggregometer; format: functional, cell-free; settings: for IC50: Homo sapiens, Platelet, Plasma
Outline: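 Citrated PRP from healthy volunteers free of aspirin/NSAIDs for at least 14 days, with PPP as the baseline blank. Compound in DMSO (below 0.5% final) preincubated 1 min in 500 µL PRP at 37 °C, then 0.5 mM arachidonic acid (final) added. Maximum aggregation height over at least 3 min gives % inhibition versus vehicle. IC50 by non-linear regression, mean ± S.E.M. of 3 experiments.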

Platelet [5] = test: Inhibition of ADP-induced platelet aggregation in human platelet rich plasma; format: functional, cell-free; outline: as §1

Row | Structure (SMILES) | inhibition (INH) (Platelet [1]) | inhibition at 300 µM (Platelet [2]) | Activity (Platelet [3]) | further results
1 | CCSc1nc(NCc2ccccc2)c2ncn([C@@H]3O[C@H](CO)[C@@H](O)[C@H]3O)c2n1 | >50% | – | – | –
2 | CCCCCCNc1nc(SCC)nc2c1ncn2[C@@H]1O[C@H](CO)[C@@H](O)[C@H]1O | – | < 50% | 57% | –
3 | CCCCCCNc1nc(SCCC)nc2c1ncn2[C@@H]1O[C@H](CO)[C@@H](O)[C@H]1O | >50% | – | – | –
4 | CCCCCCNc1nc(SCCCC)nc2c1ncn2[C@@H]1O[C@H](CO)[C@@H](O)[C@H]1O | – | < 50% | 66% | –
5 | CCSc1nc(NC2CCCCC2)c2ncn([C@@H]3O[C@H](CO)[C@@H](O)[C@H]3O)c2n1 | >50% | – | – | –
6 | CCCSc1nc(NC2CCCCC2)c2ncn([C@@H]3O[C@H](CO)[C@@H](O)[C@H]3O)c2n1 | >50% | – | – | –
7 | CC(C)Sc1nc(NC2CCCCC2)c2ncn([C@@H]3O[C@H](CO)[C@@H](O)[C@H]3O)c2n1 | >50% | – | – | –
8 | CCCCSc1nc(NC2CCCCC2)c2ncn([C@@H]3O[C@H](CO)[C@@H](O)[C@H]3O)c2n1 | >50% | – | – | IC50 (Platelet [1]): 83 µM
9 | CCCCN(CCCC)c1nc(SCC)nc2c1ncn2[C@@H]1O[C@H](CO)[C@@H](O)[C@H]1O | – | < 50% | 77% | –
10 | CSc1nc(NCc2ccccc2)c2ncn([C@@H]3O[C@H](CO)[C@@H](O)[C@H]3O)c2n1 | – | < 50% | 52% | –
11 | CCCSc1nc(NCc2ccccc2)c2ncn([C@@H]3O[C@H](CO)[C@@H](O)[C@H]3O)c2n1 | >50% | – | – | –
12 | CCCCSc1nc(NCc2ccccc2)c2ncn([C@@H]3O[C@H](CO)[C@@H](O)[C@H]3O)c2n1 | >50% | – | – | –
13 | CSc1nc(NCc2ccc(C)cc2)c2ncn([C@@H]3O[C@H](CO)[C@@H](O)[C@H]3O)c2n1 | – | < 50% | 77% | –
14 | CCSc1nc(NCc2ccc(C)cc2)c2ncn([C@@H]3O[C@H](CO)[C@@H](O)[C@H]3O)c2n1 | – | < 50% | 88% | –
15 | COc1ccc(CNc2nc(SC)nc3c2ncn3[C@@H]2O[C@H](CO)[C@@H](O)[C@H]2O)cc1 | – | < 50% | 69% | –
16 | CCSc1nc(NCc2ccc(OC)cc2)c2ncn([C@@H]3O[C@H](CO)[C@@H](O)[C@H]3O)c2n1 | – | < 50% | 74% | –
17 | CCCSc1nc(NCc2ccc(OC)cc2)c2ncn([C@@H]3O[C@H](CO)[C@@H](O)[C@H]3O)c2n1 | >50% | – | – | –

Row | Structure (SMILES) | inhibition (INH) (Platelet [1]) | inhibition at 300 µM (Platelet [2]) | Activity (Platelet [3]) | further results
18 | CSc1nc(NCCc2ccccc2)c2ncn([C@@H]3O[C@H](CO)[C@@H](O)[C@H]3O)c2n1 | >50% | – | – | inhibition (INH) (Platelet [4]): >50%; IC50 (Platelet [4]): 3 µM; IC50 (Platelet [1]): 36 µM
19 | CCSc1nc(NCCc2ccccc2)c2ncn([C@@H]3O[C@H](CO)[C@@H](O)[C@H]3O)c2n1 | >50% | – | – | inhibition (INH) (Platelet [4]): >50%; IC50 (Platelet [4]): 30 µM; IC50 (Platelet [1]): 29 µM
20 | CCCSc1nc(NCCc2ccccc2)c2ncn([C@@H]3O[C@H](CO)[C@@H](O)[C@H]3O)c2n1 | >50% | – | – | inhibition (INH) (Platelet [4]): >50%; IC50 (Platelet [4]): 44 µM; IC50 (Platelet [1]): 52 µM
21 | CCCCSc1nc(NCCc2ccccc2)c2ncn([C@@H]3O[C@H](CO)[C@@H](O)[C@H]3O)c2n1 | >50% | – | – | inhibition (INH) (Platelet [4]): < 50%; IC50 (Platelet [1]): 59 µM
22 | OC[C@H]1O[C@@H](n2cnc3c(NCCc4ccccc4)nc(Sc4ccccc4)nc32)[C@H](O)[C@@H]1O | – | < 50% | 57% | –
23 | OC[C@H]1O[C@@H](n2cnc3c(NCCc4ccccc4)nc(SCc4ccccc4)nc32)[C@H](O)[C@@H]1O | – | < 50% | 57% | –
24 | COc1ccc(CCNc2nc(SC)nc3c2ncn3[C@@H]2O[C@H](CO)[C@@H](O)[C@H]2O)cc1 | >50% | – | – | –
25 | CCSc1nc(NCCc2ccc(OC)cc2)c2ncn([C@@H]3O[C@H](CO)[C@@H](O)[C@H]3O)c2n1 | >50% | – | – | IC50 (Platelet [1]): 89 µM
26 | CCCSc1nc(NCCc2ccc(OC)cc2)c2ncn([C@@H]3O[C@H](CO)[C@@H](O)[C@H]3O)c2n1 | >50% | – | – | –
27 | CCCCSc1nc(NCCc2ccc(OC)cc2)c2ncn([C@@H]3O[C@H](CO)[C@@H](O)[C@H]3O)c2n1 | >50% | – | – | IC50 (Platelet [1]): 93 µM
28 | COc1cccc(CCNc2nc(SC)nc3c2ncn3[C@@H]2O[C@H](CO)[C@@H](O)[C@H]2O)c1 | – | < 50% | 71% | –
29 | CCSc1nc(NCCc2cccc(OC)c2)c2ncn([C@@H]3O[C@H](CO)[C@@H](O)[C@H]3O)c2n1 | >50% | – | – | inhibition (INH) (Platelet [4]): < 50%; IC50 (Platelet [1]): 38 µM
30 | CCCSc1nc(NCCc2cccc(OC)c2)c2ncn([C@@H]3O[C@H](CO)[C@@H](O)[C@H]3O)c2n1 | >50% | – | – | IC50 (Platelet [1]): 69 µM
31 | CCCCSc1nc(NCCc2cccc(OC)c2)c2ncn([C@@H]3O[C@H](CO)[C@@H](O)[C@H]3O)c2n1 | – | < 50% | 85% | –
32 | CCSc1nc(NC(C)c2ccccc2)c2ncn([C@@H]3O[C@H](CO)[C@@H](O)[C@H]3O)c2n1 (some centres not stated) | >50% | – | – | –
33 | CSCCNc1nc(SCCC(F)(F)F)nc2c1ncn2[C@@H]1O[C@H](COP(=O)(O)OP(=O)(O)C(Cl)(Cl)P(=O)(O)O)[C@@H](O)[C@H]1O [CANGRELOR TETRASODIUM] | – | – | – | IC50 (Platelet [5]): 0.0004 µM
